Screens: PubChem BioAssay, Johns Hopkins Ion Channel Center
TRPC4 potent: TRPC4 (mouse) allosteric potentiation | Q9QUQ5 | HEK293 TRPC4beta/mu-opioid, DAMGO EC20, Fluo-4 Ca2+ flux; stronger effect = higher value | B-score at 10 µM | hit rate 0.42% among 310,000 | AID 2227;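 active = B-score of calcium response area above 5 SD of library B-scores, with initial fluorescence ratio within 5 SD of library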
Target sequence (Q9QUQ5 whole entry, looked up): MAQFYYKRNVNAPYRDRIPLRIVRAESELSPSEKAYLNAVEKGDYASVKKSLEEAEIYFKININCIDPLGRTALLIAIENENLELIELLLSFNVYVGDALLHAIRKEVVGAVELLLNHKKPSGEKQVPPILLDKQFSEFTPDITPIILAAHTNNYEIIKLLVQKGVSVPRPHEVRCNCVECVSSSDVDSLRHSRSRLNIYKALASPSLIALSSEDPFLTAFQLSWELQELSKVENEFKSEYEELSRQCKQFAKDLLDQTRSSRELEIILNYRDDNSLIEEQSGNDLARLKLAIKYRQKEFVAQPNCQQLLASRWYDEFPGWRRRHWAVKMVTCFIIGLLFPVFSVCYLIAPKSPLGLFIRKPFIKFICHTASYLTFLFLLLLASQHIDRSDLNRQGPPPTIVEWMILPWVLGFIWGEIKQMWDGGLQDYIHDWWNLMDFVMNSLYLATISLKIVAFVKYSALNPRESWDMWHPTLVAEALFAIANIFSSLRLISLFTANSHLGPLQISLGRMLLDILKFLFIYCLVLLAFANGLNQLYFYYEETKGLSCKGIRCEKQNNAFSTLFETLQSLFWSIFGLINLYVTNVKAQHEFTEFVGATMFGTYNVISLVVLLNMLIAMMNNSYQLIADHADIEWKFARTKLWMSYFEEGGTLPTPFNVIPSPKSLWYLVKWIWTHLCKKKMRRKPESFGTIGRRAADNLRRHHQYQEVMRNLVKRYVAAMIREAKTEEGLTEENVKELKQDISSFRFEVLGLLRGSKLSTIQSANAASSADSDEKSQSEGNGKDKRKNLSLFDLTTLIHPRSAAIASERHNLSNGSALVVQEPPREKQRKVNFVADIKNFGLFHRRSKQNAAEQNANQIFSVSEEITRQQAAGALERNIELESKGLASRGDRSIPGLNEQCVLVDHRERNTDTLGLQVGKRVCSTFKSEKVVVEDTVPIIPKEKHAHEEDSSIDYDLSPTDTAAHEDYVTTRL
TRPC4 act: activators of mouse TRPC4 channel | AID 2237 | Q9QUQ5 | hit rate 0.49% among 310,000 | HEK293 TRPC4beta/mu-opioid, Fluo4 calcium fluorescence; stronger effect = higher value | B-score at 10 µM;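 active = B-score above 5 SD of library B-scores, and initial fluorescence ratio not above library mean plus 5 SD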;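 also: positive B-score marks a calcium rise read as TRPC4 activation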
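Material: TRPC4beta and mu-opioid receptor HEK293 stable cells | Incubation: 45 min room-temperature Fluo4 loading, 110 s read | Detection: Kinetic Fluo4 calcium fluorescence | Measure: Integrated baseline-normalised fluorescence ratio, converted to per-well B score | Benchmarks: Low control buffer alone, high control maximal DAMGO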
TRPC6 inhibitor: inhibitors of mouse TRPC6 channel. HEK293-TRPC6, membrane potential dye, ACh-evoked depolarization; stronger effect = lower value. B-score at 10 µM. hit rate 1.1% among 310,000;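 active = B-score under library mean minus 3 SD, initial fluorescence not abnormally high, positive integrated signal ratio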;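 also: B-score derived from integrated fluorescence ratio over the kinetic read; more negative B-score means stronger inhibition of depolarization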
TRPC4 block: inhibitors of mouse TRPC4 channel. B-score at 10 µM. hit rate 0.39% among 300,000. AID 2247. HEK293 TRPC4beta/mu-opioid, DAMGO-evoked Fluo4 calcium flux; stronger effect = lower value. Q9QUQ5;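 active = B-score over 3 SD under the library average, no early fluorescence shift, positive overall ratio signal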
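material = TRPC4beta/mu-opioid receptor HEK293 cell line | probe or stimulus = sequential submaximal and maximal DAMGO stimulation | compound dosing = one concentration per compound | measured by = Fluo4 Ca2+ flux fluorescence | evaluation = integrated fluorescence ratio relative to baseline, converted to per-well B score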
TRPC6 act: mouse TRPC6 channel activation | AID 2550 | hit rate 0.13% among 310,000 | HEK293-TRPC6 membrane potential dye fluorescence; stronger effect = higher value | B-score at 10 µM | Q61143;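 active = B-score of the integrated fluorescence ratio above library mean plus 3 SD, and starting fluorescence ratio within library mean plus 5 SD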;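 also: higher score means more depolarization so channel activation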
TRPC4 spec 2: second check of whether TRPC6 inhibitors also affect mouse TRPC4 | shares compounds with TRPC6 inhibitor | HEK293 TRPC4/MOR, membrane potential dye fluorescence; channel activated by saturating DAMGO dose | inhibition, % at 10 µM | hit rate 42% among 920 | AID 2776;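 active = compounds whose fluorescence signal differed from control wells by over 3 SD, either direction, in both duplicate plates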
TRPC4 spec: selectivity of TRPC6 inhibitors: effect on mouse TRPC4. shares compounds with TRPC6 inhibitor. HEK293 TRPC4/mu-opioid, membrane potential fluorescence. activity change, negative = inhibition, % at 10 µM. hit rate 61% among 920. AID 2777;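 active = rise or fall in signal beyond 3 SD of buffer-only wells in both replicate plates, either sign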;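 also: integrated kinetic ratio of fluorescence range over baseline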
HEK293 MPD ctr 2-1: parental HEK293 nonspecific activity of TRPC6 inhibitors, second screen; shares compounds with TRPC6 inhibitor; parental HEK293 membrane potential dye fluorescence; maximal acetylcholine challenge after compound addition; hit rate 31% among 920; signal change vs control, % at 10 µM;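 active = membrane potential signal moving either way by over 3 SD of the maximum-effect control, in both duplicate plates, meaning non-specific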
HEK293 MPD ctr-1: counter-screen for TRPC6 inhibitors: effect in parental HEK293 cells. membrane potential signal change, % at 10 µM. parental HEK293 membrane potential dye fluorescence. hit rate 60% among 920. shares compounds with TRPC6 inhibitor;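 active = membrane potential signal shifting up or down by more than 3 SD of buffer-only wells, on both duplicate plates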
HEK293 MPD ctr-2: parental HEK293 nonspecific activity of TRPC6 modulators. membrane potential signal change, % at 10 µM. hit rate 51% among 2,400. membrane potential dye fluorescence. shares compounds with TRPC6 inhibitor;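 active = membrane potential signal moves up or down beyond 5 SD from buffer-only wells, on both duplicate plates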
HEK293 MPD ctr 2-2: second check of TRPC6 modulator effects in parental HEK293 cells | shares compounds with TRPC6 inhibitor | membrane potential dye fluorescence; after compound, maximal acetylcholine stimulation | inhibition, % at 10 µM | hit rate 14% among 2,400 | AID 488926;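 active = membrane potential signal drops by more than 5 SD from the mean control signal, in both duplicate plates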
TRPC4 ctr mod: selectivity of TRPC6 modulators against mouse TRPC4 | shares compounds with TRPC6 inhibitor | HEK293 TRPC4/mu-opioid, membrane potential fluorescence | percent change from control (negative = decrease, positive = increase), % at 10 µM | hit rate 69% among 2,400;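 active = membrane potential signal moved up or down beyond 5 SD of buffer control wells, in both duplicate plates, actives on both sides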
TRPC4/MOR inh 2: second check of whether TRPC6 modulators also affect mouse TRPC4; shares compounds with TRPC6 inhibitor; HEK293 TRPC4/mu-opioid, membrane potential dye fluorescence; stimulated with maximal-effect DAMGO; inhibition, % at 10 µM; hit rate 55% among 2,400; AID 488928;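 active = drop in membrane potential signal beyond 5 SD of the control wells in both duplicate plates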;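 also: TRPC4 counter screen for TRPC6 hits run under conditions tuned for TRPC6 not TRPC4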
TRPC6 block conf: mouse TRPC6 inhibitor confirmation. AID 488960. hit rate 43% among 3,300. shares compounds with TRPC6 inhibitor. HEK293-TRPC6, membrane potential dye, ACh-evoked depolarization. inhibition, % at 10 µM;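 active = fluorescence ratio falls more than 5 SD below the full-stimulation control mean, in both duplicate runs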;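 also: integrated fluorescence ratio of peak minus minimum over baseline after agonist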
TRPC6 act conf: mouse TRPC6 activator confirmation. shares compounds with TRPC6 inhibitor. HEK293-TRPC6 membrane potential dye fluorescence, FDSS. activation, % at 10 µM. hit rate 11% among 2,800;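 active = ratio signal rise beyond 5 SD above unstimulated control wells' mean, seen in both duplicate runs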
Of the large screens only hits and unclear results are named; the others gave an inactive call (follow-up assays come after a bar, where shown). An excerpt weighted towards active compounds, which were near 2.3% of everything screened.

CCC1CCCCN1CCCNC(=O)c1ccc2c(c1)N(Cc1c(F)cccc1Cl)C(=O)CS2 (stereo not given)	TRPC6 inhibitor -6.5 | HEK293 MPD ctr-2 inactive | HEK293 MPD ctr 2-2 inactive | TRPC4 ctr mod -17% | TRPC4/MOR inh 2 82% | TRPC6 block conf 78% | TRPC6 act conf inactive
O=C(O)c1ccccc1N/N=C/c1cc(Br)cc(Br)c1O	TRPC6 inhibitor -6.5, TRPC4 block -9 | HEK293 MPD ctr-2 inactive | HEK293 MPD ctr 2-2 inactive | TRPC4 ctr mod -11% | TRPC4/MOR inh 2 74% | TRPC6 block conf inactive | TRPC6 act conf inactive
CCOC(=O)c1ccc(NC(=O)NCCc2cnc[nH]2)cc1	TRPC4 act 175, TRPC6 inhibitor -6.8 | TRPC4 spec 2 69% | TRPC4 spec 64% | HEK293 MPD ctr 2-1 inactive | HEK293 MPD ctr-1 inactive | TRPC6 block conf inactive | TRPC6 act conf inactive
c1ccc(C(c2ccccc2)c2noc(CN3CCN(C4CCCC4)CC3)n2)cc1	TRPC6 inhibitor -5.2 | HEK293 MPD ctr-2 124% | HEK293 MPD ctr 2-2 inactive | TRPC4 ctr mod 15% | TRPC4/MOR inh 2 inactive | TRPC6 block conf inactive
Cc1ccc(S(=O)(=O)N2CCN(C(=O)C3=COCCO3)CC2)cc1C	TRPC6 inhibitor -7 | TRPC4 spec 2 inactive | TRPC4 spec -0.7% | HEK293 MPD ctr 2-1 inactive | HEK293 MPD ctr-1 inactive | TRPC6 block conf inactive | TRPC6 act conf inactive
NS(=O)(=O)c1ccc(N/N=C/c2ccc(C(=O)O)cc2)c([N+](=O)[O-])c1	none
N#C/C(C(N)=O)=c1/ccc2c(c1)N1C3=C(CCCC3)CC3CCCCC31N=2 (stereo not given)	TRPC6 inhibitor -12 | HEK293 MPD ctr-2 -262% | HEK293 MPD ctr 2-2 82% | TRPC4 ctr mod -52% | TRPC4/MOR inh 2 94% | TRPC6 block conf 80% | TRPC6 act conf inactive
O=C(NCCCN1CCOCC1)c1cc2c([nH]c3ccccc32)c(-c2cccc(Br)c2)n1	TRPC6 inhibitor -8.8 | TRPC4 spec 2 inactive | TRPC4 spec inactive | HEK293 MPD ctr 2-1 inactive | HEK293 MPD ctr-1 inactive | TRPC6 block conf 54% | TRPC6 act conf inactive
C[N+](C)(C)CC/C=C1/c2ccccc2CSc2ccccc21	TRPC6 inhibitor -5.53 | HEK293 MPD ctr-2 inactive | HEK293 MPD ctr 2-2 72.0% | TRPC4 ctr mod inactive | TRPC4/MOR inh 2 inactive | TRPC6 block conf 82.5% | TRPC6 act conf inactive
CCOc1ccc(S(=O)(=O)N(C)CC(=O)NC2CCCC2)cc1	none
CC(C)(CO)NCc1ccccc1OCC(=O)Nc1ccccc1	none
Cc1cc(OC(C)C(=O)NCc2ccccn2)c2c(C)c(C)c(=O)oc2c1 (stereo not given)	none
S=C(NCCCN1CCOCC1)Nc1ccc(Cl)cc1Cl	TRPC6 inhibitor -5.3 | HEK293 MPD ctr-2 inactive | HEK293 MPD ctr 2-2 inactive | TRPC4 ctr mod inactive | TRPC4/MOR inh 2 inactive | TRPC6 block conf inactive | TRPC6 act conf inactive
N#Cc1cc(-c2ccccc2)nc(N2CCNCC2)n1	TRPC4 act 78, TRPC6 inhibitor -6.44 | HEK293 MPD ctr-2 inactive | HEK293 MPD ctr 2-2 inactive | TRPC4 ctr mod inactive | TRPC4/MOR inh 2 68.0% | TRPC6 block conf 65.0% | TRPC6 act conf inactive
Cc1ccc2nc(N(CCCN(C)C)C(=O)c3ccc(S(=O)(=O)N(C)C)cc3)sc2c1	none
O=C(Nc1ccccc1C(=O)NCCc1ccc(O)cc1)c1ccco1	none
NCCc1nnc(SCc2c(Cl)cccc2Cl)o1	none
O=C(CCn1c(=O)[nH]c2ccsc2c1=O)N1CCN(c2cccc(Cl)c2)CC1	TRPC6 inhibitor -13, TRPC6 act 15 | HEK293 MPD ctr-2 inactive | HEK293 MPD ctr 2-2 inactive | TRPC4 ctr mod inactive | TRPC4/MOR inh 2 inactive | TRPC6 block conf 56% | TRPC6 act conf 94%
COCCCNc1cc(C)nc2ccccc12	TRPC6 inhibitor -7.4, TRPC4 block -6 | HEK293 MPD ctr-2 -264% | HEK293 MPD ctr 2-2 inactive | TRPC4 ctr mod -50% | TRPC4/MOR inh 2 63% | TRPC6 block conf inactive | TRPC6 act conf inactive
CC(Oc1ccc(Cl)cc1Cl)c1nc(-c2ccc(NC(=O)c3cccnc3)cc2)no1 (stereo not given)	none
COCCN1CC(O)=C(c2nc3ccccc3c(=O)[nH]2)C1=N	none
COCCCN(C(=O)CCSc1ccc(F)cc1)c1c(N)n(Cc2ccccc2)c(=O)[nH]c1=O	none
CCCCOc1ccc(S(=O)(=O)NNC(=O)c2cc3ccccc3o2)cc1	TRPC6 inhibitor -5.2 | HEK293 MPD ctr-2 inactive | HEK293 MPD ctr 2-2 inactive | TRPC4 ctr mod inactive | TRPC4/MOR inh 2 inactive | TRPC6 block conf inactive | TRPC6 act conf inactive
CCOC(=O)c1c(NC(=O)CSc2nnc(C)c(=O)[nH]2)sc(C)c1-c1ccc(C)cc1	TRPC6 act 14 | HEK293 MPD ctr-2 136% | HEK293 MPD ctr 2-2 inactive | TRPC4 ctr mod 36% | TRPC4/MOR inh 2 inactive | TRPC6 block conf inactive | TRPC6 act conf 86%
CCOC(=O)c1ccc2ncc(C(=O)OCC)c(NCCN3CCOCC3)c2c1	none
CCN1CCN(c2c(C=O)c(Cl)nc3ccc(OC)cc23)CC1	TRPC4 act 78, TRPC6 inhibitor -7.5 | HEK293 MPD ctr-2 -276% | HEK293 MPD ctr 2-2 72% | TRPC4 ctr mod inactive | TRPC4/MOR inh 2 54% | TRPC6 block conf 58% | TRPC6 act conf inactive
CCCCCOc1ccc(/C=C/c2c([N+](=O)[O-])c(=O)n(C)c(=O)n2C)cc1	none
